According to PMC4324687 (Pharmacology Research & Perspectives, 2015):
Several values for one entry are separate records, joined by “and”; a condition that tells them apart may be missing. Identical values can stand only once. Like-named read-outs stand apart in the source and are kept apart here.

Legend:
[1] = type: in vivo, human
[2] = Pharmacokinetics of 14C-vemurafenib-related material; type: in vivo, human; conditions: for Cmax, mean ± SD [CV%]: single oral 960-mg dose
[3] = Metabolic profiling of pooled plasma; type: in vivo, human; conditions: for proportion of total chromatographic radioactivity in plasma, overall: over the 48-h interval postdose
[4] = Metabolic profiling of pooled feces; type: in vivo, human
[5] = Metabolic profiling of pooled urine; type: in vivo, human; conditions: single pool 0–96 h
[6] = tested on: patients with metastatic melanoma; assay: Safety assessments in patients with metastatic melanoma; type: in vivo, human
Outline: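 Seven patients received a single oral 960-mg dose of 14C-labelled test compound on day 15 after ≥8 h fasting. Monitoring ran through the study and a 28-day follow-up and covered adverse events, routine laboratory values, physical examination, vital signs, electrocardiography, dermatology, and head/neck and chest CT. SCC cases were followed until death, consent withdrawal or loss to follow-up. Severity was graded by NCI CTCAE v4.0 and summarised.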

[7] = cited from earlier work
CYP3A4 = conditions: human liver microsomes; ref F. Hoffmann-La Roche, data on file; cited from earlier work
[8] = ref F. Hoffmann-La Roche, data on file, cited from earlier work
[9] = dog plasma after oral administration; ref F. Hoffmann-La Roche, data on file; cited from earlier work
[10] = cited from earlier work; remark: listed apart in the source
[11] = within 18 days after dosing, listed as 14C-vemurafenib
[12] = plasma, N=5, listed as 14C-vemurafenib
[13] = laboratory evaluation, of seven patients

With CCCS(=O)(=O)Nc1ccc(F)c(C(=O)c2c[nH]c3ncc(-c4ccc(Cl)cc4)cc23)c1F [vemurafenib] the “time within which the majority of fecal radioactivity was eliminated” value ([1]; cumulative excretion in feces) was no more than 264 h, the “time within which the majority of urinary radioactivity was eliminated” value ([1]; cumulative excretion in urine) was no more than 192 h and the “radioactivity recovered in feces, mean ± SD” value ([1]; within 18 days after dosing) was “Approximately 94%”. The “radioactivity recovered in feces, range” value ([1]; within 18 days after dosing) was 89.4–97.6%, the “radioactivity recovered in urine, mean” value ([1]; within 18 days after dosing) was no more than 1% and the “radioactivity recovered in urine, range” value ([1]; within 18 days after dosing) was 0.56–1.63%. The “radioactivity recovered in feces, mean ± SD” value [1, 11] was 94.1% and 94.1 ± 2.7%, the “radioactivity recovered in urine, mean” value [1, 11] was less than 1% and the “14C-vemurafenib-related material recovered from urine and feces, range” value ([1]; within 18 days after dosing, seven patients) was 91.0–98.3%. For the same compound, the “Blood/plasma AUC ratio, mean ± SD [CV%]” value ([2]; N=5) was 0.72 ± 0.050 [6.83], the “14C-vemurafenib-related material that might be bound to the cellular compartment in whole blood” value ([2]; assuming 40–50% of whole blood is cells) was 10–20% and the “Tmax, median (minimum–maximum)” value ([2]; blood, N=5) was 4.1 (4–12) ^1 h. For the same compound, the “t½ (elimination half-life), mean ± SD [CV%]” value ([2]; blood, N=5) was 84.4 ± 24.6 [29.1] h, the “Cmax, mean ± SD [CV%]” value ([2]; blood, N=5) was 5.25 ± 1.71 [32.5] μg eq/mL and the “Blood/plasma AUC ratio, range” value ([2]; human, blood and plasma, oral, 960 mg) was 0.69–0.81. The “plasma elimination half-life of 14C-vemurafenib-related material, range” value ([2]; plasma) was 51 to 86 h, the “Tmax, median (minimum–maximum)” value ([2]; plasma, N=5) was 4.1 (4–12) ^1 h and the “t½ (elimination half-life) of 14C-vemurafenib-related material, mean ± SD [CV%]” value ([2]; plasma, N=5) was 71 h. For the same compound, the “t½ (elimination half-life) of 14C-vemurafenib-related material, mean ± SD [CV%]” value [2, 12] was 71.1 ± 15.4 [21.6] h, the “Cmax, mean ± SD [CV%]” value [2, 12] was 7.83 ± 2.28 [29.1] μg eq/mL and the “proportion of radioactivity in pooled plasma, mean ± SD” value ([3]; 4–6 h pool) was 99.5 ± 1.4%. For the same compound, the “proportion of radioactivity in pooled plasma, mean ± SD” value ([3]; 12–24 h pool) was 95.9 ± 5.5%, the “proportion of radioactivity in pooled plasma, mean ± SD” value ([3]; 36–48 h pool) was 96.0 ± 3.8% and the “proportion of total chromatographic radioactivity in plasma, overall” value ([3]; listed as parent compound) was 95%. For the same compound, the “proportion of total chromatographic radioactivity in plasma, overall” value ([3]; listed as parent molecule) was greater than 95%, the “proportion of radioactivity in feces, mean” value ([4]; 48–96 h pool) was 55.5 ± 20.1% and the “% of the total input dose found in pooled feces” value ([4]; first 48 h) was 38%. The “proportion of all recovered radioactivity in feces, mean ± SD” value ([4]; first 48 h pool) was 94.2 ± 5.8%, the “% of the total radioactive dose found in pooled feces” value ([4]; within the first 96 h) was roughly 55% and the “% of total administered (input radioactive) dose in urine” value [5] was roughly 1%. The “severity of most adverse events” value ([6]; NCI CTCAE grade 1 or 2) was “mild or moderate”, the “serious adverse events (all grade 3), number of events” value ([6]; cuSCC, cuSCC and keratoacanthoma, considered related) was “Three” and the “elevated low-density lipoprotein cholesterol level” value [6, 13] was “three”. For the same compound, the “grade 3 lymphopenia” value [6, 13] was “four”, the “low white blood cell count” value [6, 13] was “three” and the “changes in electrocardiography or vital signs” value ([6]; seven patients) was “No clinically significant changes”. The “patients with at least one adverse event related to vemurafenib” value ([6]; seven patients) was “All patients”, the “treatment discontinuation because of an adverse event” value ([6]; seven patients) was “No patient discontinued treatment” and the tolerability ([6]; seven patients, 960 mg twice daily) was “well-tolerated”. The “median elimination half-life (population PK modeling)” value ([7]; continual multiple-dose vemurafenib, ref Genentech, Inc. [2014]) was 57 h, the “elimination half-life after a single dose” value ([7]; single dose, ref Ribas et al. [2014]) was roughly 25 h and the “primary enzyme responsible for metabolism and formation of hydroxylated metabolites” value (CYP3A4) was “CYP3A4 was the primary enzyme”. For the same compound, the “component status of unchanged parent drug in plasma” value ([8]; rat plasma after oral administration) was “major component”, the “route of recovery of vemurafenib-derived radioactivity (parent plus metabolites)” value ([8]; rats) was “primarily recovered in feces” and the “component status of unchanged parent drug in plasma” value [9] was “major component”. The “maximum tolerated dose and recommended dose for further clinical evaluation” value ([10]; phase 1 data, ref Flaherty et al. [2010]) was 960 mg twice daily and the “pharmacokinetics with hand-filled capsules versus tablets” value ([10]; phase 1 trial PLX06-02, ref phase 1 trial PLX06-02) was “No differences”.
